m5-HT2A agonist: mouse Htr2a agonists via beta-arrestin recruitment, primary screen, cell-based, luminescence. 0.66% of 360,000 active. activation, % at 7.6 µM. CHO-K1 mHTR2A beta-arrestin complementation; percent of 30 µM serotonin response. AID 624169, 2012;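 active = activation above a run cutoff, the mean activation of all tested compounds plus 3 SD, cut at about 14% in these data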
APJ antagonist: antagonists of human apelin receptor APJ, primary screen, CHO-K1 cells, beta-arrestin complementation, luminescence. P35414. inhibition, % at 20 µM. 0.32% of 330,000 active;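 active = inhibition above about 40% at 20 µM, limit read from the data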;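 also: cells challenged with 10 nM apelin-13 agonist together with compound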
EBI2 antag: EBI2 receptor antagonists, beta-arrestin recruitment, primary screen, cell-based, luminescence, 7a,25-OHC stimulation, uHTS; AID 651636, 2012; inhibition, % at 5 µM; 7a,25-OHC stimulated; 0.81% of 360,000 active; G-protein coupled receptor 183 (Homo sapiens), P32249; in the data active = inhibition above about 38%;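 also: enzyme fragment complementation signal reports receptor beta-arrestin coupling in cells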
Target sequence (P32249 whole entry, looked up, the tested form may be a part): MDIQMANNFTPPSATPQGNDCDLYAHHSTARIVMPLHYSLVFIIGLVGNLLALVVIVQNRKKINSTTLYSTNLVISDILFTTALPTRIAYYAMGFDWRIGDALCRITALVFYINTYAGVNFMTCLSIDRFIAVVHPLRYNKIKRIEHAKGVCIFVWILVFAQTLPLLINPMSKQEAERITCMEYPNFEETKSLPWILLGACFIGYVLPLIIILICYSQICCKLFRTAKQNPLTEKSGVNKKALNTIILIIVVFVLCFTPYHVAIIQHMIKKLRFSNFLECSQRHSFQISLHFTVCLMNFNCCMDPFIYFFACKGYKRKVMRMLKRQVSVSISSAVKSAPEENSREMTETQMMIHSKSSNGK
CCR6 antag: CCR6 receptor antagonists, primary screen, cell-based, CHO-K1, luminescence, beta-arrestin, uHTS; C-C chemokine receptor type 6 (Homo sapiens), P51684; CHO-K1 CCR6 PathHunter beta-arrestin, CCL20-stimulated; inhibition, % at 20 µM; 0.49% of 340,000 active; AID 493098, 2011;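 active = compounds whose inhibition of the agonist-driven luminescence signal at 20 µM reaches about 50%, limit read from the data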;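 also: cells stimulated with CCL20 at 14 nM final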
APJ agonist: agonists of human apelin receptor APJ, primary screen, CHO-K1 cells, PathHunter beta-arrestin, luminescence | P35414 | 0% DMSO wells, 100% apelin | activation, % at 20 µM | 0.11% of 330,000 active;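 active = activation more than six SD over the plate average, tested at 20 µM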
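Material: engineered CHO-K1 APJ arrestin reporter cells; amount: 1000 CHO-K1 reporter cells seeded per well; incubation: compound stimulation 90 min at 25 °C, detection 60 min; signal: luminescent beta-gal fragment complementation, chemiluminescent substrate; read-out basis: APJ agonist activity; controls: DMSO-only wells as negative, 10 nM Apelin-13 as positive control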
CXCR6 block: CXCR6 receptor inhibitors, primary screen, cell-based, beta-arrestin, luminescence, CHO-K1 PathHunter, 1536-well | inhibition, % at 20 µM | C-X-C chemokine receptor type 6 (Homo sapiens), O00574 | 0.36% of 360,000 active | AID 602244, 2012; in the data active = inhibition above about 34%, passing the limit was not always enough;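 also: antagonist mode with CXCL16 agonist at 10 nM final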
EBI2 antag conf: EBI2 antagonist hit retest, beta-arrestin, confirmation, cell-based, single concentration, luminescence, 7a,25-OHC stimulation | 7a,25-OHC antagonism | AID 651997, 2013 | shares compounds with EBI2 antag | inhibition, % at 5 µM | 29% of 2,400 active;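 active = inhibition of at least 50%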
EBI2 ag: EBI2 agonist activity of antagonist hits, confirmation, counter-screen for EBI2 antagonist project, cell-based, single concentration, agonist mode, luminescence; activation, % at 5 µM; EBI2-expressing cells, 60 min; 0% vehicle, 100% 7α,25-dihydroxycholesterol control; AID 652000, 2013; shares compounds with EBI2 antag; 2,400 tested, under 10 active;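 active = activation of at least 50%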
bGal counter: E. coli beta-galactosidase enzyme inhibition, confirmation, counter-screen for EBI2 antagonist project, biochemical, luminescence, single concentration; shares compounds with EBI2 antag; purified beta-galactosidase, luminescent Galacton Star, 15 min; inhibition, % at 5 µM; 1% of 2,400 active;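 active = replicate-average signal at least 3 plate SD below neutral wells, shown as high inhibition, flagging enzyme-inhibiting false positives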;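 also: higher means stronger loss of beta-gal luminescence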
A number is an active result; . = inactive; / = no result given. Compounds with a hit are over-represented: about 2.1% of the library has one in this group of screens.

SMILES	m5-HT2A agonist	APJ antagonist	EBI2 antag	CCR6 antag	APJ agonist	CXCR6 block	EBI2 antag conf	EBI2 ag	bGal counter
COc1ccc2nc(N3CCN(C(=O)c4ccc5ncsc5c4)CC3)sc2c1	.	.	.	.	.	.	/	/	/
Cc1cc(Cl)cc(C)c1OCC(=O)N1CCN(c2ncccn2)CC1	.	.	75.7	.	.	.	.	.	.
Cc1cc(NC(=O)COC(=O)c2ccco2)no1	.	.	.	.	.	.	/	/	/
Cc1nc2ccc(C(=O)N/N=C/c3ccccc3O)cc2[nH]1	.	.	.	.	.	.	/	/	/
O=C(Nc1ccc2ccccc2c1)c1cnccn1	.	.	.	.	.	.	/	/	/
C=CCn1c(SCC(=O)N(CC)C2CCS(=O)(=O)C2)nnc1-c1ccccc1 (centres undefined)	.	.	.	.	.	.	/	/	/
Cc1ccc(C)c(N2CCN(S(=O)(=O)c3ccc4c(c3)CCN4C(=O)CCC(=O)O)CC2)c1	.	.	.	.	.	.	/	/	/
CC(C)(C)n1nnnc1C(c1cccs1)N(Cc1ccc(Cl)cc1)CC1CCCO1 (centres undefined)	.	.	60	.	.	.	.	.	.
CCN1CCN(C(=O)c2cc(=O)c3cc(C)ccc3o2)CC1	.	.	67	.	.	.	.	.	.
COc1ccc(-c2ccc3c(c2)c(Sc2ccccc2)c(-c2cc(OC)cc(OC)c2)n3C)cc1	.	/	.	/	/	.	/	/	/
COc1ccc(OCCN2CCN(S(=O)(=O)c3ccccc3C(F)(F)F)CC2)cc1	.	.	59.6	.	.	.	50.3	.	.
OC[C@@H]1CN(Cc2ccc(-c3ccccc3)cc2)C[C@H](n2cnc3c(NC4CC4)ncnc32)O1	.	/	65.3	/	/	.	64.7	.	.
COc1ccc(C2CCCN2C(=S)Nc2ccc(C)c(C)c2)cc1OC (centres undefined)	.	.	.	.	.	.	/	/	/
Cc1[nH]c2ccc(-c3nnc(SCC(=O)N4CCCc5ccccc54)o3)cc2c1C	.	.	50.9	.	.	.	.	.	.
O=C(COc1ccccc1)Nc1ccc2c(c1)C(=O)N(CC1CCCO1)C2=O (centres undefined)	.	.	45	.	.	.	.	.	.
Cc1ccc(N(C)C(=O)N2CCN(S(=O)(=O)c3ccc4ccccc4c3)CC2)cc1	.	.	45.3	.	.	.	.	.	.
O=C(c1cc(COc2cccc(C(F)(F)F)c2)on1)N1C[C@H]2CC[C@H]1C2	.	.	.	.	.	.	/	/	/
CC(C)C(=O)Nc1ncc(Cc2ccccc2Cl)s1	.	.	.	.	.	.	/	/	/
COc1ccc(OC)c2sc(N3CCN(C(=O)c4ccc5ncsc5c4)CC3)nc12	.	.	54	.	.	.	.	.	.
Cc1ccc(Nc2c(-c3ccccc3O)nc3cnccn23)cc1	.	.	57.4	.	.	.	.	.	.
O=C(Nc1ccc(-c2csc(Nc3cccc(C(F)(F)F)c3)n2)cc1)c1ccccc1	.	.	.	.	.	.	/	/	/
CC(=O)N1CCN(c2nnc(-c3ccccc3)c3ccccc23)CC1	.	.	.	.	.	.	/	/	/
O=C1C=C(/C=C/C2C=CC=CC2)C[C@@H](c2ccc(Cl)cc2)C1 (some centres undefined)	.	.	47.6	.	.	.	.	.	.
COc1ccc(CNC(=O)C2CCN(C(=O)c3ccc(-c4ccccc4)cc3)CC2)cc1	.	.	68.2	.	.	.	.	.	.
CC1(C)CC(=O)C2=C(C1)Nc1ccccc1NC2	.	.	.	.	.	.	/	/	/
SMILES	m5-HT2A agonist	APJ antagonist	EBI2 antag	CCR6 antag	APJ agonist	CXCR6 block	EBI2 antag conf	EBI2 ag	bGal counter
Cn1c(SCC(=O)Nc2ccc(F)cc2)nnc1-c1cccnc1	.	.	.	.	.	.	/	/	/
O=C(COc1ccc(Br)cc1)N/N=C1/SCC(=O)N1Cc1ccccc1	.	.	48.8	.	.	.	.	.	.
Cc1ccc(Cl)cc1N1CCN(C(=O)COc2ccc3c(c2)CCC3)CC1	.	.	77.5	.	.	.	.	.	.
Cc1cc(C)c(S(=O)(=O)/N=C2\C=C(NS(=O)(=O)c3ccccc3)C(=O)c3ccccc32)c(C)c1	.	.	.	.	.	.	/	/	/
CCOc1ccc(/C=C/C2=NNC(=O)CC2)cc1	.	.	.	.	.	.	/	/	/
CN(Cc1ccccc1)C(=O)COc1ccc2ccccc2c1	.	.	90	.	.	.	87	.	.
N#C/C(=C\c1cccc([N+](=O)[O-])c1)C(=O)NCc1cccnc1	.	.	.	.	.	.	/	/	/
COc1cc(NC(=O)c2ccc(F)cc2)c(OC)cc1Cl	.	.	.	.	.	.	/	/	/
O=C1CN(S(=O)(=O)c2cc(Br)ccc2Br)CCN1	.	.	.	.	.	.	/	/	/
CC(C)(C)n1nnnc1C(c1cc2ccccc2o1)N1CCCCC1 (centres undefined)	.	/	.	/	/	.	/	/	/
COc1cccc(N2CCN(C(=O)c3cc4cc(Cl)ccc4[nH]3)CC2)c1	.	.	51.5	.	.	.	.	.	.
COc1ccc(NC(=O)c2ccc(COc3ccccc3Br)o2)c(OC)c1	.	.	.	.	.	.	/	/	/
CN1C2C=C3C(C#N)=C(N)C(C#N)(C#N)C(c4ccc(Br)cc4)C3C1CC2 (centres undefined)	.	.	51.3	.	.	.	58.9	.	.
C[C@@H]1CN([C@@H](C)CO)C(=O)c2cc(-c3ccncc3)cnc2O[C@H]1CN(C)C(=O)c1cccc(F)c1	.	/	.	/	/	.	/	/	/
O=C(NC(c1ccccc1)c1ccc2ccccc2n1)C1CCN(CCOc2ccc(Cl)cc2Cl)CC1 (centres undefined)	.	/	.	/	/	.	/	/	/
O=C(COc1ccc(Br)cc1)N1CCN(c2ncccn2)CC1	.	.	93.9	.	.	.	78.7	.	.
CCN1CNC(=S)N(CCc2ccccc2)C1	.	.	.	.	.	.	/	/	/
COc1ccc(OCCNC(=O)C(c2ccccc2)c2ccccc2)cc1	.	.	85.0	.	.	.	52.4	.	.
Cc1ccc2[nH]c3c(c2c1)CN(C(=O)CN1c2ccc(F)cc2CCC1C)CC3 (centres undefined)	.	.	46.2	.	.	.	.	.	.
